Reference: ChEMBL document CHEMBL4359889 (Eur J Med Chem, 2019)

Legend:
[1] = Drug uptake in human H441 cells at 1 uCi incubated for 30 mins by radioactivity-based assay; assay type: ADME, cell-based; settings: nci-h441, 0.5 h
Procedure, shortened: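 Medium removed, two ice-cold PBS washes, trypsinised 5 min at 37°C, gamma counted. Uptake expressed as counts per minute per million cells; triplicate.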

[2] = Biodistribution in nude mouse assessed as accumulation in muscle tissue at 100 uCi, iv measured for 60 mins by PET imaging analysis; assay type: ADME, organism-based; settings: in vivo, 1 h
Procedure, shortened: (§1)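 Dynamic PET 0–10 min after injection under anesthesia, then 10-min static scans at 30 and 60 min. Regions of interest drawn on decay-corrected whole-body coronal images and converted to %ID/cc. Mean ± SD.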

[3] = Drug uptake in human NCI-H2228 cells harboring EML4-fused ALK variant 3 at 1 uCi incubated for 30 mins by radioactivity-based assay; assay type: ADME, cell-based; settings: nci-h2228, 0.5 h
Procedure, shortened: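 H2228 cells seeded at 10⁶ per well in RPMI-1640 with 10% FBS. Wells washed twice with ice-cold PBS, cells trypsinized 5 min at 37°C, then gamma counted. Uptake given as cpm per million cells, in triplicate.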

[4] = Biodistribution in nude mouse assessed as accumulation in brain tissue at 100 uCi, iv measured for 60 mins by PET imaging analysis; assay type: ADME, organism-based; settings: in vivo, 1 h; procedure, shortened: as §1
NCI-H2228 = assay: Cytotoxicity in human NCI-H2228 cells harboring EML4-fused ALK variant 3 incubated for 72 hrs by alamar blue reagent based assay; assay type: functional, cell-based; settings: NCI-H2228, 72 h
NCI-H441 = assay: Cytotoxicity in human H441 cells incubated for 72 hrs by alamar blue reagent based assay; assay type: cell-based
Procedure, shortened: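 Cells seeded at 8,000 per well in RPMI-1640 with 10% FBS, dosed next day across a concentration range for 72 h. Alamar Blue (1:10, in phenol red-free RPMI with 10% FBS) added for 4 h, fluorescence read at ex 530/em 580 nm. IC50 from curve fit; triplicate in three independent sets, mean ± SD.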

[5] = Biodistribution in nude mouse assessed as accumulation in kidney tissue at 100 uCi, iv measured for 5 mins by PET imaging analysis; assay type: ADME, organism-based; settings: in vivo; procedure, shortened: as §1
[6] = Biodistribution in nude mouse assessed as accumulation in kidney tissue at 100 uCi, iv measured for 10 mins by PET imaging analysis; assay type: ADME, organism-based; settings: in vivo; procedure, shortened: as §1
[7] = Lipophilicity, log D of the compound in octanol/pH 7.4 PBS vortex at 1 uCi for 5 mins and repeated for 4 times by gamma counter method; assay type: physicochemical; settings: octanol/water, pH 7.4, 5 min
Procedure, shortened: (§2)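 Vortexed 5 min, repeated four times, then centrifuged 2×5 min at 4000 rpm, 4°C. Value taken from the ratio of octanol to aqueous activity.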

[8] = Octanol/water partition coefficient, logP of compound at 1 uCi vortex for 5 mins and repeated for 4 times by gamma counter method; assay type: physicochemical; procedure, shortened: as §2
[9] = Biodistribution in nude mouse assessed as accumulation in brain tissue at 100 uCi, iv measured for 10 mins by PET imaging analysis; assay type: ADME, organism-based; settings: in vivo; procedure, shortened: as §1
[10] = Biodistribution in nude mouse assessed as accumulation in liver tissue at 100 uCi, iv measured for 10 mins by PET imaging analysis; assay type: ADME, organism-based; settings: in vivo; procedure, shortened: as §1
[11] = Biodistribution in nude mouse assessed as accumulation in brain tissue at 100 uCi, iv measured for 30 mins by PET imaging analysis; assay type: ADME, organism-based; settings: in vivo, 0.5 h; procedure, shortened: as §1
[12] = Biodistribution in nude mouse assessed as accumulation in heart tissue at 100 uCi, iv measured for 10 mins by PET imaging analysis; assay type: ADME, organism-based; settings: in vivo; procedure, shortened: as §1
[13] = Biodistribution in nude mouse assessed as accumulation in liver tissue at 100 uCi, iv measured for 30 mins by PET imaging analysis; assay type: ADME, organism-based; settings: in vivo, 0.5 h; procedure, shortened: as §1
[14] = Biodistribution in nude mouse assessed as accumulation in muscle tissue at 100 uCi, iv measured for 10 mins by PET imaging analysis; assay type: ADME, organism-based; settings: in vivo; procedure, shortened: as §1
[15] = Biodistribution in nude mouse assessed as accumulation in brain tissue at 100 uCi, iv measured for 5 mins by PET imaging analysis; assay type: ADME, organism-based; settings: in vivo; procedure, shortened: as §1
[16] = Biodistribution in nude mouse assessed as accumulation in heart tissue at 100 uCi, iv measured for 5 mins by PET imaging analysis; assay type: ADME, organism-based; settings: in vivo; procedure, shortened: as §1
[17] = Biodistribution in nude mouse assessed as accumulation in liver tissue at 100 uCi, iv measured for 60 mins by PET imaging analysis; assay type: ADME, organism-based; settings: in vivo, 1 h; procedure, shortened: as §1
[18] = Biodistribution in nude mouse assessed as accumulation in heart tissue at 100 uCi, iv measured for 60 mins by PET imaging analysis; assay type: ADME, organism-based; settings: in vivo, 1 h; procedure, shortened: as §1
[19] = Biodistribution in nude mouse assessed as accumulation in kidney tissue at 100 uCi, iv measured for 30 mins by PET imaging analysis; assay type: ADME, organism-based; settings: in vivo, 0.5 h; procedure, shortened: as §1
[20] = Biodistribution in nude mouse assessed as accumulation in heart tissue at 100 uCi, iv measured for 30 mins by PET imaging analysis; assay type: ADME, organism-based; settings: in vivo, 0.5 h; procedure, shortened: as §1
[21] = Biodistribution in nude mouse assessed as accumulation in kidney tissue at 100 uCi, iv measured for 60 mins by PET imaging analysis; assay type: ADME, organism-based; settings: in vivo, 1 h; procedure, shortened: as §1
[22] = Biodistribution in nude mouse assessed as accumulation in muscle tissue at 100 uCi, iv measured for 30 mins by PET imaging analysis; assay type: ADME, organism-based; settings: in vivo, 0.5 h; procedure, shortened: as §1
[23] = Biodistribution in nude mouse assessed as accumulation in liver tissue at 100 uCi, iv measured for 5 mins by PET imaging analysis; assay type: ADME, organism-based; settings: in vivo; procedure, shortened: as §1
[24] = Biodistribution in nude mouse assessed as accumulation in muscle tissue at 100 uCi, iv measured for 5 mins by PET imaging analysis; assay type: ADME, organism-based; settings: in vivo; procedure, shortened: as §1

Q: For `CCc1cc2c(cc1N1CCC(N3CCOCC3)CC1)C(C)(C)c1c(c3ccc(C#N)cc3n1CC[18F])C2=O`, which Drug uptake [1] is on record?
A: Active

Q: What does the source list for `C[C@@H](Oc1cc(-c2cnn(C3CCN(CC[18F])CC3)c2)cnc1N)c1c(Cl)ccc(F)c1Cl`?
A: Drug uptake [2]: 1.2 %ID/cc; Drug uptake [3]: Active; Drug uptake [4]: 1.8 %ID/cc

Q: Which IC50 (NCI-H2228) does the source give for `Cc1cc(Nc2ncc(Cl)c(Nc3ccccc3S(=O)(=O)C(C)C)n2)c(OC(C)C)cc1C1CCN(CCF)CC1` here?
A: 24.2 µM

Q: Which IC50 (NCI-H2228) does the source give for `C[C@@H](Oc1cc(-c2cnn(C3CCN(CCF)CC3)c2)cnc1N)c1c(Cl)ccc(F)c1Cl` here?
A: 7.5 µM

Q: Which IC50 (NCI-H441) does the source give for `CCc1cc2c(cc1N1CCC(N3CCOCC3)CC1)C(C)(C)c1[nH]c3cc(C#N)ccc3c1C2=O` [ALECTINIB] here?
A: Non-Toxic

Q: What does the source list for `Cc1cc(Nc2ncc(Cl)c(Nc3ccccc3S(=O)(=O)C(C)C)n2)c(OC(C)C)cc1C1CCN(CC[18F])CC1`?
A: Drug uptake [5]: 20.2 %ID/cc; Drug uptake [2]: 2.1 %ID/cc; Drug uptake [6]: 18.2 %ID/cc; logD [7]: 1.51; logP [8]: 0.97; Drug uptake [3]: Active; Drug uptake [9]: 6.5 %ID/cc; Drug uptake [10]: 17.9 %ID/cc; Drug uptake [11]: 4.6 %ID/cc; Drug uptake [12]: 7 %ID/cc; Drug uptake [13]: 9.5 %ID/cc; Drug uptake [14]: 3.9 %ID/cc; Drug uptake [15]: 6.6 %ID/cc; Drug uptake [16]: 9.1 %ID/cc; Drug uptake [17]: 6.4 %ID/cc; Drug uptake [4]: 4 %ID/cc; Drug uptake [18]: 2.6 %ID/cc; Drug uptake [19]: 7.2 %ID/cc; Drug uptake [20]: 3.1 %ID/cc; Drug uptake [21]: 5.7 %ID/cc; Drug uptake [22]: 2.4 %ID/cc; Drug uptake [23]: 16.8 %ID/cc; Drug uptake [24]: 3.6 %ID/cc

Q: Which results are given for `CCc1cc2c(cc1N1CCC(N3CCOCC3)CC1)C(C)(C)c1c(c3ccc(C#N)cc3n1CCF)C2=O`?
A: IC50 (NCI-H2228): 0.01 µM; IC50 (NCI-H441): Non-Toxic
